Laboratory results reported in ChEMBL document CHEMBL1782034, “Design, synthesis and biological evaluation of novel substituted benzoylguanidine derivatives as potent Na+/H+ exchanger inhibitors” (Bioorg Med Chem Lett, 2009).
The source made the active and inactive calls.

Assays:
Rattus norvegicus [1] = assay: Cardioprotective activity against ischemia-reperfusion injury in Sprague-Dawley rat assessed as decrease in myocardial infarct size at 1 mg/kg, iv; format: functional, organism-based; parameters: dose 1 mg/kg; details: Myocardium
How it was run: (§1)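 In vivo rat model: coronary artery ligated 45 min, then the ligature is loosened for 90 min of reperfusion. Compound is given as an iv bolus 5 min before reperfusion at 1, 0.5 or 0.25 mg/kg. Infarct size is expressed as a percentage of left ventricle area (IS/LV%). n = 8; compared against sham and model groups.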

Rattus norvegicus [2] = assay: Cardioprotective activity against ischemia-reperfusion injury in Sprague-Dawley rat assessed as decrease in LDH release at 1 mg/kg, iv; format: functional, organism-based; parameters: dose 1 mg/kg
How it was run: (§2)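 Rats undergo 45 min coronary artery occlusion followed by 90 min reperfusion. Compound is given iv 5 min before reperfusion at 1, 0.5 or 0.25 mg/kg. Prepared serum is assayed for CK, LDH and SOD activities and MDA content as injury indicators, versus sham and model groups.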

Rattus norvegicus [3] = assay: Cardioprotective activity against ischemia-reperfusion injury in Sprague-Dawley rat assessed as decrease in creatine kinase release at 1 mg/kg, iv; format: functional, organism-based; parameters: dose 1 mg/kg; how it was run: as §2
Rattus norvegicus [4] = species on record: Rattus norvegicus; assay: Cardioprotective activity against Langendorff perfused Sprague-Dawley rat heart assessed as increase in relaxing coronary artery at 10 uM; format: functional, organism-based
How it was run: (§3)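 Isolated hearts are equilibrated 20 min, perfused at a low rate (0.5 ml/min) for 30 min with compound in the perfusate, then reperfused 30 min. Coronary flow at the start and at the end of reperfusion is expressed as a ratio to the end-of-equilibration value. n = 10.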

Rattus norvegicus [5] = assay: Cardioprotective activity against ischemia-reperfusion injury in Sprague-Dawley rat assessed as increase in SOD activity in serum at 1 mg/kg, iv; format: functional, organism-based; parameters: dose 1 mg/kg; how it was run: as §2
Rattus norvegicus [6] = assay: Cardioprotective activity against ischemia-reperfusion injury in Sprague-Dawley rat assessed as decrease in malondialdehyde at 1 mg/kg, iv; format: functional, organism-based; parameters: dose 1 mg/kg; how it was run: as §2
Rattus norvegicus [7] = species on record: Rattus norvegicus; assay: Cardioprotective activity against Langendorff perfused Sprague-Dawley rat heart assessed as increase in myocardial energy metabolism at 10 uM; format: functional, organism-based
How it was run: (§4)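 Isolated rat hearts: 20 min equilibration, then 30 min low-rate perfusion (0.5 ml/min), then 30 min reperfusion. Drug is added to the perfusate during the low-rate period only. After reperfusion, the heart tissue homogenate is assayed for Na+-K+ ATPase activity, lactate (LD) content and ATP content. n = 10; compared against sham and model groups.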

Rattus norvegicus [8] = species on record: Rattus norvegicus; assay: Cardioprotective activity against Langendorff perfused Sprague-Dawley rat heart assessed as decrease in lactic acid content in homogenates at 2 to 50 uM; format: functional; how it was run: as §4
Rattus norvegicus [9] = species on record: Rattus norvegicus; assay: Cardioprotective activity against Langendorff perfused Sprague-Dawley rat heart assessed as increase in relaxing coronary artery at 50 uM; format: functional, organism-based; how it was run: as §3
Rattus norvegicus [10] = species on record: Rattus norvegicus; assay: Cardioprotective activity against Langendorff perfused Sprague-Dawley rat heart assessed as increase in coronary flow at 2 to 50 uM; format: functional, organism-based; how it was run: as §3
Rattus norvegicus [11] = assay: Cardioprotective activity against ischemia-reperfusion injury in iv dosed Sprague-Dawley rat assessed as decrease in creatine kinase release; format: functional, organism-based; how it was run: as §2
Rattus norvegicus [12] = species on record: Rattus norvegicus; assay: Cardioprotective activity against Langendorff perfused Sprague-Dawley rat heart assessed as increase in […]-K+ ATPase activity in homogenates at 2 to 50 uM; format: functional; how it was run: as §4
Rattus norvegicus [13] = assay: Cardioprotective activity against ischemia-reperfusion injury in iv dosed Sprague-Dawley rat assessed as decrease in myocardial infarct size; format: functional, organism-based; details: Myocardium; how it was run: as §1
Rattus norvegicus [14] = assay: Cardioprotective activity against ischemia-reperfusion injury in iv dosed Sprague-Dawley rat assessed as decrease in LDH release; format: functional, organism-based; how it was run: as §2
Rattus norvegicus [15] = assay: Cardioprotective activity against ischemia-reperfusion injury in iv dosed Sprague-Dawley rat assessed as increase in SOD activity in serum; format: functional, organism-based; how it was run: as §2
Rattus norvegicus [16] = species on record: Rattus norvegicus; assay: Cardioprotective activity against Langendorff perfused Sprague-Dawley rat heart assessed as increase in myocardial energy metabolism; format: functional, organism-based; how it was run: as §4
Rattus norvegicus [17] = assay: Cardioprotective activity against ischemia-reperfusion injury in iv dosed Sprague-Dawley rat assessed as decrease in malondialdehyde; format: functional, organism-based; how it was run: as §2
Rattus norvegicus [18] = species on record: Rattus norvegicus; assay: Cardioprotective activity against Langendorff perfused Sprague-Dawley rat heart assessed as increase in ATP content in homogenates at 2 to 50 uM; format: functional; how it was run: as §4

Measured: Activity

CC(C)c1ccc(C(=O)N=C(N)N)cc1S(C)(=O)=O
active: Rattus norvegicus [1] | Rattus norvegicus [2] | Rattus norvegicus [3] | Rattus norvegicus [4] | Rattus norvegicus [5] | Rattus norvegicus [6] | Rattus norvegicus [7]

COc1ccc(CN2CCN(Cc3ccc(C(=O)N=C(N)N)cc3[N+](=O)[O-])CC2)c(OC)c1OC
active: Rattus norvegicus [1] | Rattus norvegicus [8] | Rattus norvegicus [9] | Rattus norvegicus [10] | Rattus norvegicus [11] Dose-dependent effect | Rattus norvegicus [12] | Rattus norvegicus [13] Dose-dependent effect | Rattus norvegicus [14] Dose-dependent effect | Rattus norvegicus [2] | Rattus norvegicus [15] Dose-dependent effect | Rattus norvegicus [3] | Rattus norvegicus [16] Dose-dependent effect | Rattus norvegicus [17] Dose-dependent effect | Rattus norvegicus [4] | Rattus norvegicus [5] | Rattus norvegicus [18] | Rattus norvegicus [6]
